Source: PubChem BioAssay (Broad Institute)
PGC1a acetyl up = compounds raising PGC1a acetylation signal, primary screen, PGC1a modulator project, cell-based, U2OS, AlphaScreen, signal-increasing mode | overnight | activation, % at 15.6 µM | actives 0.21% (n = 350,000);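 active means every replicate reaching activation of at least 50%, whatever the mean replicate activation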;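 further: hits raise the AlphaScreen acetylation signal above neutral controls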
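Test system: U2OS cells expressing flag-PGC1a plus GCN5; Amount: 7000 U2OS cells per well; Compound: single test concentration per compound; Incubation: compound overnight at 37 °C, each detection step 1 h RT; Signal: AlphaScreen lysate read.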
* hit, by the source's call. Not all results are given here.

SMILES | PGC1a acetyl up
CCOc1ccc2c(c1)C(C)=CC(C)(C)N2S(=O)(=O)c1ccc(NC(C)=O)cc1 | 106*
COc1ccc(CCN2C(=O)CC(C(C)c3ccccc3)C2=O)cc1OC (configuration not stated) | -45
O=C(Nc1cccc(C(F)(F)F)c1)c1sc(Cl)nc1C(F)(F)F | 121*
C[C@H]1CN([C@@H](C)CO)S(=O)(=O)c2ccc(Br)cc2O[C@@H]1CN(C)S(=O)(=O)c1ccccc1F | 64*
COc1cc(CN2C[C@@H]3N[C@H](C2)C3c2ccc(-c3ccccc3C)cc2)cc(OC)c1 (some centres not stated) | -105
COc1ccc(S(=O)(=O)N(C)C[C@@H]2Oc3cc(C#CC4CC4)ccc3S(=O)(=O)N([C@H](C)CO)C[C@H]2C)cc1 | 59*
COC(=O)c1ccc[n+](CC(=O)c2ccc(Br)cc2)c1 | -43
CC(C)C#Cc1ccc2c(c1)O[C@@H](CN(C)C(=O)C1CC1)[C@@H](C)CN([C@@H](C)CO)S2(=O)=O | -48
CCN(CC)c1ccc(S(=O)(=O)N2CCOCC2)cc1NC(=O)Cn1nc(C)c([N+](=O)[O-])c1C | -48
O=C(c1cc(Cl)ccc1Cl)N1CCc2ccccc21 | -43
Cn1cccc1C(=O)OCC(=O)Nc1ccc2c(c1)CCC2 | 83*
CN(C)S(=O)(=O)c1ccc(N2CCCC2)c(C(=O)NCc2cccc(C(F)(F)F)c2)c1 | 93*
CCCCC(=O)Nc1ccc(NC(=O)c2cccs2)cn1 | -49
CC(C)NC(=O)Nc1ccc2c(c1)C(=O)N([C@@H](C)CO)C[C@H](C)[C@@H](CN(C)C(=O)CCC(F)(F)F)OCCCC[C@@H](C)O2 | -46
COc1ccc(-c2nc(C#N)c(NCc3ccco3)o2)cc1 | -52
C=CCn1c(SCc2c(C)noc2C)nc2ccccc2c1=O | 74*
CCCCNC(=O)c1ccc(CS(=O)(=O)c2ccccc2OC)o1 | -44
O=C(/C=C/c1ccc(F)cc1)NNC(=O)CCN1CCN(Cc2ccccc2)CC1 | -52
CC1OC2CC(=O)OC2C2=C1C(=O)c1c(O)cccc1C2=O (configuration not stated) | -78
COc1ccc(C2CCc3cc4c(cc3C2=NOC(C)=O)OCO4)cc1OC (configuration not stated) | 56*
C#CCN(C[C@@H]1[C@@H](OC(=O)NC2CCCC2)[C@@H](OC(=O)NC2CCCC2)Cn2c(=O)ccc(=O)n21)S(=O)(=O)c1ccc(C)cc1 | 111*
CC(C(=O)OCn1nnc2ccccc2c1=O)N1C(=O)c2ccccc2C1=O (configuration not stated) | -48
CCOc1ccc(N2C(=O)CC(Cc3ccc(Br)cc3)C2=O)cc1 (configuration not stated) | -71
Cc1ccc(-c2c(C#N)c(N)n(-c3ccccc3)c(=O)c2C#N)cc1 | 66*
Cc1nc2[nH]c(=O)c3c(n2n1)NC1=C(C(=O)CC(C)(C)C1)C3c1ccccc1 (configuration not stated) | -84
SMILES | PGC1a acetyl up
CCCn1c(=O)c2ccccc2n2c(SCc3c(C(=O)OCC)oc4ccccc34)nnc12 | -42
COc1ccc(C)cc1NS(=O)(=O)c1ccc(NC(=O)CN(c2cc([N+](=O)[O-])ccc2C)S(C)(=O)=O)cc1 | 474*
COc1ccc(C(=O)Nc2ccc(S(=O)(=O)Nc3cc(C)nc(C)n3)cc2)cc1 | -43
CCN(CC)C(=O)CSc1nnc(-c2cccnc2)n1Cc1ccccc1 | -45
Cc1cc(C)n(C/C=C/Cn2nc(C)cc2C)n1 | -44
CCc1ccc(-c2cn3nc(-c4ccccc4)cnc3n2)cc1 | -45
CCCOC(=O)c1ccc(-n2nnnc2SCC(=O)N2CCCCC2)cc1 | -49
O=C(Nc1cc(S(=O)(=O)N2CCOCC2)ccc1Cl)c1cc([N+](=O)[O-])ccc1Cl | 67*
O=C(N=Nc1c(O)[nH]c2ccccc12)c1cc(-c2cccs2)[nH]n1 | -48
Nc1ccc(N2CCCCC2)cc1N1CCCCC1 | 54*
O=S(=O)(c1ccc(NC(=S)NCc2cccnc2)cc1)N1CCCCC1 | 89*
Cc1noc(C)c1CSc1nnc(-c2cccnc2)n1C1CCCCC1C (configuration not stated) | -49
Cc1ccc(/C=N/N2CCN(Cc3ccccc3)CC2)cc1 | -54
O=C(C[C@H]1C[C@H]2c3cc(NC(=O)C4CCC4)ccc3O[C@H]2[C@H](CO)O1)NCc1ccc(-c2ccccc2)cc1 | -64
O=C(N/N=C/c1ccc(F)cc1)c1c(O)c2ccccc2[nH]c1=O | -45
COC(=O)/C=C/c1cnc2ccccc2c1 | -43
COc1ccc(C(=O)NC(=S)N(C)Cc2ccccc2)cc1Br | -49
CCN(CC)c1ccc(NC2=C(Cl)C(=O)c3ccccc3C2=O)cc1 | -68
O=C(NCCN1CCOCC1)c1ccc(=O)oc1 | 52*
CC(=O)Nc1cc(C(=O)OCc2cccc([N+](=O)[O-])c2)ccc1C | -49
CCOC(=O)CN1C(=N)N(c2nc(NC(C)C)nc(OC)n2)CC1=O | -45
CC1(C)CC(=O)C2=C(C1)Nc1ccccc1N1C(=O)c3ccccc3C21 (configuration not stated) | 58*
CCc1c(C)nc(N)nc1Cl | -47
Cc1ccc(Sc2ncnc3onc(C)c23)c(C)c1 | -42
O=C(/C=C/c1ccccc1)CC(O)(c1ccccc1)C(F)(F)F (configuration not stated) | -42
SMILES | PGC1a acetyl up
COc1ccc(CN(C)C[C@@H]2Oc3ccc(NS(=O)(=O)c4c(C)noc4C)cc3C(=O)N([C@H](C)CO)C[C@H]2C)cc1 | -51
CCOC(=O)C1=C(CNCc2ccc(C)cc2)NC(=O)NC1c1cc(C)ccc1C (configuration not stated) | -50
COc1cc(C=C(C(C)=O)C(C)=O)ccc1O | -40
CO[C@H]1CN(C)C(=O)c2cc(NC(=O)NC(C)C)ccc2OC[C@H](C)N(Cc2ccc(-c3ccccn3)cc2)C[C@@H]1C | -62
COc1ccc(C#Cc2cnc3c(c2)C(=O)N([C@H](C)CO)C[C@H](C)[C@H](CN(C)S(=O)(=O)c2cccc(F)c2)O3)cc1OC | 123*
CC(C)Cn1cnc2c(N)nc3ccccc3c21 | -42
CO[C@H]1CN(C)C(=O)c2cc(NS(=O)(=O)c3cn(C)cn3)ccc2OC[C@@H](C)NC[C@H]1C | -55
Cc1cccn2c(=O)c3cc(C(=O)NCc4ccco4)c(=N)n(CCc4ccccc4)c3nc12 | -55
COc1ccc(/C=N/NC(=O)c2ccc(NC(=O)c3cccc([N+](=O)[O-])c3)cc2)c(OC)c1 | -97
Cc1ccc2[nH]c3ccccc3c(=O)c2c1 | 68*
Cc1cccc(OC2(c3ccccc3)OC(=O)c3ccccc32)c1C (configuration not stated) | 91*
C=C1C(=O)C23CCC4C(C)(C(=O)OC)CCCC4(C)C2CCC1(O)C3 (configuration not stated) | -76
CC(=O)c1coc2c1cc(O)c1ccccc12 | 63*
COCCn1c(C)c(C)c2c(NCCc3ccccc3)ncnc21 | -51
Cc1ccc(CNn2cnnc2SCC(=O)NC(C)(C)C)cc1 | -42
COc1ccc(NC(=O)Cn2ncc(Cl)c(Cl)c2=O)cc1S(=O)(=O)N1CCOCC1 | 105*
